ChEMBL document CHEMBL1781884, “Design, synthesis, and structure-activity relationship of tropane muscarinic acetylcholine receptor antagonists” (J Med Chem, 2009)

Key:
[1] = biological target: T1, Muscarinic acetylcholine receptor M3 (Homo sapiens, UniProt P20309); experiment: Antagonist activity against human M3 receptor expressed in CHO cells assessed as inhibition of acetylcholine-induced calcium mobilization by FLIPR; assay type: functional, cell-based; conditions: for Kb: read-out: pA2 (converted)
Mus musculus [2] = experiment: Inhibition of methacholine-induced bronchoconstriction in dosed BALB/c mouse assessed as respiratory values at 5 ug, intranasal at 24 hrs; assay type: functional
Mus musculus [3] = experiment: Bronchorelaxant activity in intranasally dosed BALB/c mouse bronchus assessed as inhibition of methacholine-induced contraction; assay type: functional
Mus musculus [4] = organism: Mus musculus; experiment: Bronchorelaxant activity in methacholine-induced BALB/c mouse bronchus contraction model assessed as time to 50% loss of maximum protection at 5 ug, intranasally; assay type: functional
How it was run: (§1)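 Balb/C mice (n = 4 per group) dosed intranasally (50 μL, 10% DMSO vehicle); challenged 0.25-48 h later with 30 mg/mL methacholine aerosol for 2 min; Penh recorded over next 5 min, as ratio of post-drug to pre-drug Penh; duration taken as time to 50% loss of maximum protection.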

[5] = Systemic plasma clearance in rat at 2.8 mg/kg, iv; assay type: ADME, organism-based; design: dose 2.8 mg/kg, route intravenous
[6] = biological target: T2, Muscarinic acetylcholine receptor M1 (Homo sapiens, UniProt P11229); experiment: Displacement of [3H]N-methyl Scopolamine from human muscarinic M1 receptor expressed in CHO cells by scintillation proximity assay; assay type: cell-based
T2 sequence (P11229 whole entry): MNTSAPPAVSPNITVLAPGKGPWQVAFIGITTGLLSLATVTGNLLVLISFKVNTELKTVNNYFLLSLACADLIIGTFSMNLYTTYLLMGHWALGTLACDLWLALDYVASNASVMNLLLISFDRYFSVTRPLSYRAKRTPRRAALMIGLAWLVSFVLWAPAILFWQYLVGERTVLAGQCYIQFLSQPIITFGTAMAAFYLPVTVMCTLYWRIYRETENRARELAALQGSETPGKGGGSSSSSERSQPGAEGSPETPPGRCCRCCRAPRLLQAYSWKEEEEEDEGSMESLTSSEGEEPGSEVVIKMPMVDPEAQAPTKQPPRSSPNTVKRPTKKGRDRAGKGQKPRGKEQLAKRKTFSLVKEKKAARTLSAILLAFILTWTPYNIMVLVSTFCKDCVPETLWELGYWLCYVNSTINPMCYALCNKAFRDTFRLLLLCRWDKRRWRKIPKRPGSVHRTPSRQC
How it was run: (§2)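 Scintillation proximity binding on membranes from CHO cells expressing human M1, M2 or M3 receptor, competing against 0.5 nM [3H]-N-methylscopolamine; Ki reported, mean of two or more independent assays.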

[7] = biological target: T3, Muscarinic acetylcholine receptor M2 (Homo sapiens, UniProt P08172); experiment: Displacement of [3H]N-methyl Scopolamine from human muscarinic M2 receptor expressed in CHO cells by scintillation proximity assay; assay type: cell-based; how it was run: as §2
T3 sequence (P08172 whole entry): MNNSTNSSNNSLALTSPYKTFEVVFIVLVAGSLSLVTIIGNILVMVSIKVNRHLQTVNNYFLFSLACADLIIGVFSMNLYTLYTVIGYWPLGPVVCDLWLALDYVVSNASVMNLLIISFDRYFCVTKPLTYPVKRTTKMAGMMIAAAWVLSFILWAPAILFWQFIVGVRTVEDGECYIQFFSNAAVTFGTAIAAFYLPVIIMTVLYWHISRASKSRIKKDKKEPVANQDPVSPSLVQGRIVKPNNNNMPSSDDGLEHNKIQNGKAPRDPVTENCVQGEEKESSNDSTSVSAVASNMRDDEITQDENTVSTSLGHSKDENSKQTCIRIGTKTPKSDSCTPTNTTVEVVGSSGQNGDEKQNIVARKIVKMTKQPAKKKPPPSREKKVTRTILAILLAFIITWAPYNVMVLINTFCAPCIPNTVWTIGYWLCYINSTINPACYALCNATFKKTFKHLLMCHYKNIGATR

[8] = biological target: T1, Muscarinic acetylcholine receptor M3; experiment: Displacement of [3H]N-methyl Scopolamine from human muscarinic M3 receptor expressed in CHO cells by scintillation proximity assay; assay type: cell-based; how it was run: as §2
[9] = biological target: T1, Muscarinic acetylcholine receptor M3; experiment: Antagonist activity at human muscarinic M3 receptor in human bronchus assessed as potency against carbachol-induced contraction; assay type: functional; conditions: read-out: pA2 (converted)
How it was run: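 Human bronchial strips (primary, secondary or tertiary airways, obtained at autopsy) mounted in organ baths on force-displacement transducers; preincubated 2 h with antagonist, then given increasing carbachol concentrations; potency expressed as pA2.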

[10] = biological target: T1, Muscarinic acetylcholine receptor M3; experiment: Antagonist activity at human muscarinic M3 receptor in human bronchus assessed as reversal time for 50% of carbachol-induced contraction to return to maximum relaxation at 10 nM; assay type: functional
How it was run: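 Human bronchial strips from primary, secondary or tertiary airways (autopsy) in organ baths on force-displacement transducers; preincubated 2 h with antagonist at 10 nM, then contracted with increasing carbachol. Antagonist then washed out, tissue superfused with carbachol-containing buffer and tension recovery followed over time; value is minutes to 50% reversal of antagonist blockade (Off t50).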

[11] = (§3) Oral bioavailability in rat at 5.8 mg/kg; assay type: ADME, organism-based; conditions: in vivo
How it was run: (§4)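 Rat oral dosing at 5.8 mg/kg; percent bioavailability determined from plasma levels, individual animal values listed because of variability.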

Mus musculus [12] = experiment: Inhibition of methacholine-induced bronchoconstriction in dosed BALB/c mouse assessed as respiratory values at 50 ug, intranasal at 24 hrs; assay type: functional
[13] = Systemic plasma clearance in rat at 2.5 mg/kg, iv; assay type: ADME, organism-based; design: dose 2.5 mg/kg, route intravenous
Mus musculus [14] = organism: Mus musculus; experiment: Bronchorelaxant activity in methacholine-induced BALB/c mouse bronchus contraction model assessed as time to 50% loss of maximum protection at 0.5 ug, intranasally; assay type: functional; how it was run: as §1
Rattus norvegicus = experiment: as §3; assay type: ADME, organism-based; conditions: in vivo, BLD = below limit of detection; how it was run: as §4

C[N+]1(C)[C@@H]2CCC[C@H]1C[C@@H](CC(O)(c1cccs1)c1cccs1)C2.[I-]
IC50 [1]: < 10 nM | Kb [1]: 2 nM | inhibition (INH) (Mus musculus [2]): 44%

C[N+]1(C)[C@@H]2CC[C@H]1C[C@@H](CC(O)(c1ccc(F)c(F)c1)c1ccc(F)c(F)c1)C2
IC50 [1]: 290 nM

CN1[C@@H]2CC[C@H]1C[C@@H](CCC(O)(c1ccccc1)c1ccccc1)C2
IC50 [1]: 134 nM

CN1[C@@H]2CC[C@H]1C[C@@H](CC(C#N)(c1ccccc1)c1ccccc1)C2
Kb [1]: 0.316 nM

C[N+]1(C)[C@@H]2CC[C@H]1C[C@@H](C=C(c1cccs1)c1cccs1)C2.[Br-]
ED50 (Mus musculus [3]): 0.2 µg | Time (Mus musculus [4]): 24 h | clearance [5]: 85 mL/min/kg | IC50 [1]: < 10 nM | Kb [1]: 0.1 nM | inhibition (INH) (Mus musculus [2]): 72% | Ki [6]: 0.38 nM | Ki [7]: 0.73 nM | Ki [8]: 0.45 nM | Kb [9]: 1 nM | TIME [10]: 0.983 h | bioavailability [11]: 2.4%

C[N+]1(C)[C@@H]2CCC[C@H]1C[C@H](C=C(c1cccs1)c1cccs1)C2.[Br-]
IC50 [1]: < 10 nM | Kb [1]: 1 nM | inhibition (INH) (Mus musculus [2]): 49%

CN1[C@@H]2CC[C@H]1C[C@@H](CC(O)(c1ccccc1)c1ccccc1)C2
IC50 [1]: 973 nM | inhibition (INH) (Mus musculus [12]): >10%

Cc1ccccc1C(O)(C[C@H]1C[C@H]2CCC[C@@H](C1)[N+]2(C)C)c1ccccc1C
IC50 [1]: 23 nM

C[N+]1(C)[C@@H]2CC[C@H]1C[C@@H](CC(O)(c1ccc(Cl)cc1)c1ccc(Cl)cc1)C2
IC50 [1]: 74 nM

C[N+]1(C)[C@@H]2CC[C@H]1C[C@@H](CC(O)(c1cc(F)cc(F)c1)c1cc(F)cc(F)c1)C2
IC50 [1]: 112 nM

C[N+]1(C)[C@@H]2CC[C@H]1C[C@@H](CC(CO)(c1ccccc1)c1ccccc1)C2
Kb [1]: 3.98 nM

Cc1ccccc1C(=C[C@H]1C[C@H]2CC[C@@H](C1)[N+]2(C)C)c1ccccc1C.[Br-]
IC50 [1]: < 10 nM | Kb [1]: 0.1 nM | inhibition (INH) (Mus musculus [2]): 91%

CN1[C@@H]2CC[C@H]1C[C@@H](CC(C(N)=O)(c1ccccc1)c1ccccc1)C2
IC50 [1]: < 10 nM | Kb [1]: 0.1 nM | inhibition (INH) (Mus musculus [2]): >10%

CCC(O)(C[C@H]1C[C@H]2CC[C@@H](C1)N2C)c1ccccc1 (some centres not stated)
IC50 [1]: 135 nM

Cc1c(F)cccc1C(O)(C[C@H]1C[C@H]2CC[C@@H](C1)[N+]2(C)C)c1cccc(F)c1C
IC50 [1]: 65 nM

Cc1ccc(F)cc1C(O)(C[C@H]1C[C@H]2CC[C@@H](C1)[N+]2(C)C)c1cc(F)ccc1C
IC50 [1]: 37 nM

C[N+]1(C)[C@@H]2CC[C@H]1C[C@@H](C=C(c1ccccc1)c1ccccc1)C2.[Br-]
IC50 [1]: < 10 nM | Kb [1]: 5.01 nM | inhibition (INH) (Mus musculus [12]): 76%

C[N+]1(C)[C@@H]2CC[C@H]1C[C@@H](CC(O)(c1cccc(F)c1)c1cccc(F)c1)C2
IC50 [1]: 11 nM | Kb [1]: 10 nM

C[N+]1(C)[C@@H]2CC[C@H]1C[C@@H](CC(O)(c1cccs1)c1cccs1)C2.[Br-]
IC50 [1]: < 10 nM | Kb [1]: 2.51 nM | inhibition (INH) (Mus musculus [2]): 19%

COc1ccccc1C(O)(C[C@H]1C[C@H]2CC[C@@H](C1)[N+]2(C)C)c1ccccc1OC
IC50 [1]: > 10000 nM

Cc1ccccc1C(O)(C[C@H]1C[C@H]2CC[C@@H](C1)[N+]2(C)C)c1ccccc1C.[Br-]
IC50 [1]: 10 nM | Kb [1]: 5.01 nM | inhibition (INH) (Mus musculus [2]): 34%

C[N+]1(C)[C@@H]2CC[C@H]1C[C@@H](CC(C#N)(c1ccccc1)c1ccccc1)C2.[Br-]
ED50 (Mus musculus [3]): 0.01 µg | clearance [13]: 74 mL/min/kg | Ki [7]: 0.17 nM | Ki [8]: 0.06 nM | Kb [9]: 0.1 nM | TIME [10]: 1.42 h | Time (Mus musculus [14]): >24 h | F (Rattus norvegicus): BLD

C[N+]1(C)[C@@H]2CC[C@H]1C[C@@H](CC(O)(c1ccccc1)c1ccccc1)C2.[Br-]
inhibition (INH) (Mus musculus [12]): 62%

C[N+]1(C)[C@@H]2CC[C@H]1C[C@@H](CC(C(N)=O)(c1ccccc1)c1ccccc1)C2.[I-]
IC50 [1]: < 10 nM | Kb [1]: 0.126 nM | inhibition (INH) (Mus musculus [2]): 90%

CN1[C@@H]2CC[C@H]1C[C@@H](C(O)(c1ccccc1)c1ccccc1)C2
IC50 [1]: 1500 nM

COc1ccc(C(O)(C[C@H]2C[C@H]3CC[C@@H](C2)[N+]3(C)C)c2ccc(OC)cc2)cc1
IC50 [1]: > 10000 nM

Cc1cc(C(O)(C[C@H]2C[C@H]3CC[C@@H](C2)[N+]3(C)C)c2csc(C)c2)cs1
IC50 [1]: 65 nM

C[N+]1(C)[C@@H]2CCC[C@H]1C[C@H](CC(O)(c1ccccc1)c1ccccc1)C2.[Br-]
IC50 [1]: < 10 nM | Kb [1]: 1.58 nM | inhibition (INH) (Mus musculus [2]): 34%

CN1[C@@H]2CC[C@H]1C[C@@H](CC(O)(c1ccccc1)c1ccccn1)C2 (some centres not stated)
IC50 [1]: 19 nM

C[N+]1(C)[C@@H]2CC[C@H]1C[C@@H](CC(O)(c1ccsc1)c1ccsc1)C2
IC50 [1]: 17 nM

CN1[C@@H]2CC[C@H]1C[C@@H](CC(O)(c1cccs1)c1cccs1)C2
IC50 [1]: < 10 nM | Kb [1]: 2.51 nM | inhibition (INH) (Mus musculus [12]): >10%

C[N+]1(C)[C@@H]2CC[C@H]1C[C@@H](CC(O)(c1cccc(Cl)c1)c1cccc(Cl)c1)C2
IC50 [1]: 25 nM
